Laboratory results: PMC4862586 (The New England journal of medicine, 2015)

Columns and labels:
CLL = settings: cited from earlier work
Itk = target: T1, Itk (Homo sapiens, UniProt Q08881); experiment: Itk inhibition; assay type: cell-based
T1 sequence (Q08881 1-620): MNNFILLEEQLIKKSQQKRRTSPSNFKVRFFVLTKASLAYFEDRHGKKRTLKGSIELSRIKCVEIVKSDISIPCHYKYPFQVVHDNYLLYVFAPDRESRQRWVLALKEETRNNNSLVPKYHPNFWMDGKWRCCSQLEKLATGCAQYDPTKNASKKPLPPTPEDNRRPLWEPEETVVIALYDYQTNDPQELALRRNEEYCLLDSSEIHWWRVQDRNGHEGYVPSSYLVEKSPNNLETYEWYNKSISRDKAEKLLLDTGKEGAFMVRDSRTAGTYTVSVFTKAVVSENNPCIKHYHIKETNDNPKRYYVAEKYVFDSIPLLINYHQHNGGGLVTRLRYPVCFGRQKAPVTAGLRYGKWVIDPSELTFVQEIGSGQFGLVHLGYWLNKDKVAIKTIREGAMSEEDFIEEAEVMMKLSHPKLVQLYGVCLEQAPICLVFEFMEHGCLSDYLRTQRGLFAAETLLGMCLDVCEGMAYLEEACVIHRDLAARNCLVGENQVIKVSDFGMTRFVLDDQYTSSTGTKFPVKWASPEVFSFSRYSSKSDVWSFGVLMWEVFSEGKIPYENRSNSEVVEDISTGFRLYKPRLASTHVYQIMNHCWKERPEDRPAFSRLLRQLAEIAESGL

primary CLL cells = experiment: B-cell receptor signaling in primary CLL cells; assay type: cell-based, human
[1] = Serum immunoglobulins and immune cell numbers over time in patients; assay type: in vivo
phosphorylated Btk = experiment: Phosphorylation of Btk by intracellular flow cytometry; assay type: in vivo, human; settings: respective time points across all cohorts
Method in brief: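 Patients with relapsed CLL received oral drug continuously at 100, 175, 250 or 400 mg once daily (dose escalation) or 100 mg twice daily (phase 2 expansion). Phosphorylated Btk in blood samples was measured by intracellular flow cytometry.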

[2] = test system: patients with relapsed CLL; experiment: Phase 1–2 multicenter study: safety, adverse events; assay type: in vivo
[3] = test system: pro-inflammatory cytokines; experiment: Pro-inflammatory cytokine levels in patients; assay type: in vivo, human; settings: from baseline to day 28 of treatment
Method in brief: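 Patients with relapsed CLL were dosed orally and continuously at 100–400 mg once daily or 100 mg twice daily. Change in serum cytokines from baseline was tested by Wilcoxon signed-rank. Only patients with baseline and every follow-up value were included, and there was no multiplicity adjustment.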

[4] = Pharmacokinetics in patients, cycle 1, non-compartmental analysis; assay type: in vivo; settings: human, po
platelet aggregation = experiment: Platelet aggregation derived from blood of patients; assay type: in vivo, human; settings: blood of patients receiving the drug
EGFR = EGFR signaling; assay type: cell-based
relapsed CLL = experiment: Phase 1–2 multicenter study: clinical response; assay type: in vivo, human; settings: for Resolution of B symptoms: 16 patients with B symptoms at baseline
natural killer cells = assay type: cell-based, human; settings: obinutuzumab-coated CLL cells
[5] = test system: naturally occurring canine B-cell lymphomas; settings: cited from earlier work
[6] = all patients, median follow-up 14.3 months

C=CC(=O)Nc1cccc(Nc2nc(Nc3ccc(OCCOC)cc3)ncc2F)c1 [CC-292]
Clinical results (CLL; CLL): inferior clinical results compared with ibrutinib | Tolerability (CLL; human, in vivo): well tolerated

CC#CC(=O)N1CCC[C@H]1c1nc(-c2ccc(C(=O)Nc3ccccn3)cc2)c2c(N)nccn12 [acalabrutinib, Acalabrutinib]
Itk inhibition (Itk): lack of Itk inhibition | Inhibition of B-cell receptor signaling (primary CLL cells): dose-dependent inhibition | Serum IgG, IgA and IgM over time ([1]; excluding patients receiving intravenous immunoglobulin): did not demonstrate significant change | T cell (CD4+, CD8+), natural killer cell and monocyte numbers over time ([1]; human, in vivo): no clinically significant change | Phosphorylated Btk after treatment (phosphorylated Btk): complete loss of phosphorylated Btk | Grade 5 event of pneumonia ([2]; N=61): † The all-grade column includes one patient with a Grade 5 event of pneumonia. | Adverse event Arthralgia, All Grades ([2]; human, in vivo): 10 (16) number of patients (percent) | Adverse event Arthralgia, Grades 1–2 ([2]; human, in vivo): 9 (15) number of patients (percent) | Adverse event Arthralgia, Grades 3–4 ([2]; human, in vivo): 1 (2) number of patients (percent) | Adverse event Contusion, All Grades ([2]; human, in vivo): 11 (18) number of patients (percent) | Adverse event Contusion, Grades 1–2 ([2]; human, in vivo): 11 (18) number of patients (percent) | Adverse event Contusion, Grades 3–4 ([2]; human, in vivo): 0 (0) number of patients (percent) | Adverse event Decreased weight, All Grades ([2]; human, in vivo): 10 (16) number of patients (percent) | Adverse event Decreased weight, Grades 1–2 ([2]; human, in vivo): 10 (16) number of patients (percent) | Adverse event Decreased weight, Grades 3–4 ([2]; human, in vivo): 0 (0) number of patients (percent) | Adverse event Diarrhea, All Grades ([2]; human, in vivo): 24 (39) number of patients (percent) | Adverse event Diarrhea, Grades 1–2 ([2]; human, in vivo): 23 (38) number of patients (percent) | Adverse event Diarrhea, Grades 3–4 ([2]; human, in vivo): 1 (2) number of patients (percent) | Adverse event Fatigue, All Grades ([2]; human, in vivo): 13 (21) number of patients (percent) | Adverse event Fatigue, Grades 1–2 ([2]; human, in vivo): 11 (18) number of patients (percent) | Adverse event Fatigue, Grades 3–4 ([2]; human, in vivo): 2 (3) number of patients (percent) | Adverse event Headache, All Grades ([2]; human, in vivo): 26 (43) number of patients (percent) | Adverse event Headache, Grades 1–2 ([2]; human, in vivo): 26 (43) number of patients (percent) | Adverse event Headache, Grades 3–4 ([2]; human, in vivo): 0 (0) number of patients (percent) | Adverse event Hypertension, All Grades ([2]; human, in vivo): 12 (20) number of patients (percent) | Adverse event Hypertension, Grades 1–2 ([2]; human, in vivo): 8 (13) number of patients (percent) | Adverse event Hypertension, Grades 3–4 ([2]; human, in vivo): 4 (7) number of patients (percent) | Adverse event Increased weight, All Grades ([2]; human, in vivo): 16 (26) number of patients (percent) | Adverse event Increased weight, Grades 1–2 ([2]; human, in vivo): 15 (25) number of patients (percent) | Adverse event Increased weight, Grades 3–4 ([2]; human, in vivo): 1 (2) number of patients (percent) | Adverse event Nausea, All Grades ([2]; human, in vivo): 12 (20) number of patients (percent) | Adverse event Nausea, Grades 1–2 ([2]; human, in vivo): 12 (20) number of patients (percent) | Adverse event Nausea, Grades 3–4 ([2]; human, in vivo): 0 (0) number of patients (percent) | Adverse event Peripheral edema, All Grades ([2]; human, in vivo): 13 (21) number of patients (percent) | Adverse event Peripheral edema, Grades 1–2 ([2]; human, in vivo): 13 (21) number of patients (percent) | Adverse event Peripheral edema, Grades 3–4 ([2]; human, in vivo): 0 (0) number of patients (percent) | Adverse event Petechiae, All Grades ([2]; human, in vivo): 10 (16) number of patients (percent) | Adverse event Petechiae, Grades 1–2 ([2]; human, in vivo): 10 (16) number of patients (percent) | Adverse event Petechiae, Grades 3–4 ([2]; human, in vivo): 0 (0) number of patients (percent) | Adverse event Pyrexia, All Grades ([2]; human, in vivo): 14 (23) number of patients (percent) | Adverse event Pyrexia, Grades 1–2 ([2]; human, in vivo): 12 (20) number of patients (percent) | Adverse event Pyrexia, Grades 3–4 ([2]; human, in vivo): 2 (3) number of patients (percent) | Adverse event Upper respiratory tract infection, All Grades ([2]; human, in vivo): 14 (23) number of patients (percent) | Adverse event Upper respiratory tract infection, Grades 1–2 ([2]; human, in vivo): 14 (23) number of patients (percent) | Adverse event Upper respiratory tract infection, Grades 3–4 ([2]; human, in vivo): 0 (0) number of patients (percent) | Most common adverse events: diarrhea ([2]; human, in vivo): 39% | Most common adverse events: headache ([2]; human, in vivo): 43% | Most common adverse events: increased weight ([2]; human, in vivo): 26% | Most common adverse events: pyrexia ([2]; human, in vivo): 23% | Most common adverse events: upper respiratory tract infection ([2]; human, in vivo): 23% | Dose-limiting toxicities ([2]; in vivo): No dose-limiting toxicities | Major hemorrhage or atrial fibrillation ([2]; in vivo): No major hemorrhage or atrial fibrillation | Severe diarrhea, rash, arthralgia/myalgia, bruising and bleeding events ([2]; in vivo): rare | Tolerability of long-term therapy ([2]; in vivo): well tolerated | Pro-inflammatory cytokines [3]: decreased significantly | Absorption and elimination ([4]; in vivo): rapidly absorbed and eliminated | half-life ([4]; plasma): ~1 h | Platelet aggregation (platelet aggregation): not the former | Inhibition of EGFR signaling (EGFR): does not inhibit | Response rate (relapsed CLL; 4 patients with prior idelalisib therapy): 100% | Resolution of B symptoms (relapsed CLL; by cycle 4): 88 % of patients | Resolution of B symptoms (relapsed CLL; by cycle 9): 100 % of patients | Response rate (relapsed CLL; 18 patients with del(17)(p13.1)): 100% | Patients experiencing reduction in lymphadenopathy (relapsed CLL; 59 of 60 patients): 98% | Progression-free survival events (relapsed CLL; a death from pneumonia (13 months) and a single progression (16 months)): 2 events | Best overall response rate (partial response and partial response with lymphocytosis) (relapsed CLL; [6]): 95% | Partial response with lymphocytosis (relapsed CLL; [6]): 10% | Stable disease (relapsed CLL; [6]): 5% | Cases of Richter’s transformation (relapsed CLL; median follow-up 14.3 months): No cases | Improvements in hemoglobin levels, platelet count and absolute neutrophil count (relapsed CLL; patients with baseline cytopenia): noted in the great majority of patients | Inhibition of antibody-mediated killing by natural killer cells (natural killer cells): does not inhibit | Clinical responses [5]: objective clinical responses
